Among the data in ChEMBL document CHEMBL4513216, “Probing the Open Global Health Chemical Diversity Library for Multistage-Active Starting Points for Next-Generation Antimalarials” (ACS Infect Dis, 2020) are cytotoxicity values, retold here.

This series is described as follows: Toxicity liver stage against HepG2, at 10uM. Conditions: human, HepG2-A16-CD81EGFP cells; read-out: INHIBITION
Also on record: test concentration 10 uM, cell line HepG2-A16-CD81EGFP. In kind it is cell-based. The procedure, abridged:
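Uninfected HepG2-A16-CD81EGFP cells, 3 × 10^3 per well, 1536-well, plated on prespotted compound at 10 μM final, parasite-free screening media added to match infected plates; puromycin 10 μM positive, DMSO 0.5% negative; run in parallel with 48 h PbLuc assay at 37 °C, 5% CO2; viability by CellTiter-Glo luminescence, normalized to controls.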
Take `CN(C)c1nccnc1N1CC[C@@]2(O)CCNC[C@H]2C1`: the cytotoxicity at 10 µM was 7.12%.
The figure for `O=C(CCN1C[C@H]2CC[C@@H]1C2)N1CCN(c2cccc(Cl)c2)C(=O)C1` is 1.4%; for `O=C(NCC1(O)CCc2ccccc2C1)c1cccs1` (stereo unspecified) it is 13.8%.
Consider `CN1CCN(S(=O)(=O)C2CC2)Cc2cccnc21`, for which the cytotoxicity at 10 µM was -108%.
Regarding `CCCn1ncc(C(=O)N(Cc2cccnc2)C[C@@H]2CCC(=O)N2)c1C`, the cytotoxicity at 10 µM was 7.69%.
Take `O=C(Nc1ncnc2c1CCC2)c1cccc(F)c1`: the cytotoxicity at 10 µM was -172%.
In the case of `Cc1ccnc(C2COCCN2C)n1` (stereo unspecified), the cytotoxicity at 10 µM amounted to 3.59%.
Consider `Cc1ncsc1CN1CCO[C@H]2[C@H](Oc3ccccn3)CC[C@@H]21`, for which the cytotoxicity at 10 µM was -0.762%.
The figure for `COCc1cc(O)nc(C2CCCN(Cc3cccc(Cl)c3Cl)C2)n1` (stereo unspecified) is -7.47%; for `Cc1nc(N(C)CCCc2nccn2C)c2c(C)nn(C)c2n1` it is 5.84%.
Turning to `Cc1nc(CC2CCN(Cc3ccc(CCC(C)(C)O)cc3)CC2)no1`, the cytotoxicity at 10 µM was -0.94%.
The figure for `O=C(O)CC1CN(S(=O)(=O)c2cccc(F)c2)c2ccccc21` (stereo unspecified) is -4.17%.
`COCC(=O)N1CCc2cccc(S(=O)(=O)N3CCN(C)CC3)c2C1`: the cytotoxicity at 10 µM is 5.07%.
Regarding `Cc1cc(C)c(CNC(=O)NCc2nnc3n2CCC3)c(=O)[nH]1`, the cytotoxicity at 10 µM was 22.1%.
Next, `CN(C)CCCN(CCC#N)C(=O)Nc1ccc2[nH]ccc2c1`: -52.4%; `CCn1cc(C(=O)Nc2ccc(C)cc2C(=O)NC)cn1`: 5.81%.
The figure for `CCc1nc(-c2ccc(NC(=O)N3CCCC3)cc2)no1` is 5.03%.
Take `COCCC(=O)N1CCCC1c1nc(O)cc(C(C)C)n1` (stereo unspecified): the cytotoxicity at 10 µM is -26.4%.
As for `Cn1cc(C[C@H]2[C@@H](O)CCN2C(=O)c2ccc[nH]2)cn1`, the cytotoxicity at 10 µM was -71.2%.
With `CC(=O)N1CCN(Cc2ccncc2)CC2(CC(=O)N(C)C2)C1` (stereo unspecified), the cytotoxicity at 10 µM is -1.83%.
Consider `COc1ncccc1CNC(=O)N1CCCC1c1ccsc1` (stereo unspecified), for which the cytotoxicity at 10 µM was -15.9%.
As for `Cc1ccc(CNC(=O)Nc2nncs2)cn1`, the cytotoxicity at 10 µM is -9.12%.
The figure for `Cc1cccc(C2(C(=O)NCC3CN(C)CCO3)CC2)c1` (stereo unspecified) is -7.45%; for `CCN(CCO)C[C@@H]1CN(c2nc(C)cc(C)n2)C[C@@H]1CO` it is -5.34%; for `CCCN1CCC(CNC(=O)C2(c3cc(C)cc(C)c3)CCC2)C1` (stereo unspecified) it is -0.185%.
Turning to `OCC(CO)N1CCCC(Cc2cnc(Nc3ccccn3)cn2)C1` (stereo unspecified), the cytotoxicity at 10 µM was -5.97%.
Next, `O=S(=O)(c1cc(F)ccc1F)N1CCCC1c1ccco1` (stereo unspecified): 11.2%; `Cc1nonc1CC(=O)N1C[C@H]2CC[C@@H](C1)N(Cc1ccccc1)C2=O`: -11.6%.
Next, `Cc1ccsc1C(=O)N1CCCc2c(c(=O)n(C)n2C)C1`: 6.95%; `COC[C@@H]1CC[C@H]2[C@H](CCN2S(=O)(=O)c2ccc(OC)cc2)O1`: 0.796%; `O=C(CCc1ccccc1)N1CCC(N2CCNC2=O)CC1`: 5.49%.
The figure for `Cc1c(CN2C[C@@H](O)[C@H](Oc3cccc(F)c3)C2)cnn1C` is -8.21%; for `CNc1nc2cn(CCc3ccc(F)cc3)c(=O)c-2c[nH]1` it is 7.55%; for `CCN(Cc1ccc2c(c1)OCO2)C(=O)c1cccnc1O` it is -9.51%.
On to `CNc1cc(C)nc(C2CN(Cc3ccc(C)nc3)CCO2)c1` (stereo unspecified), for which the cytotoxicity at 10 µM was -2.29%.
Next, `Cc1cnc(CN2CCCC2c2noc(C)n2)cn1` (stereo unspecified): 3.78%.
The figure for `Cc1cc(=O)n(CC(=O)NCC2CCCO2)c(-c2ccccc2)n1` (stereo unspecified) is -14.6%.
Next, `CCOC(=O)c1nc(CC(=O)Nc2ccccc2)no1`: 6.96%.
On to `CCC(=O)N1CCN(C(=O)NC2CCc3ccccc3C2)CC1` (stereo unspecified), for which the cytotoxicity at 10 µM was -15.9%.
Next, `CC(=O)c1cccc(NC(=O)Cn2nc(-c3cccs3)oc2=O)c1`: 4.78%; `COC(=O)c1sccc1NC(=O)C1CCCN1C(=O)c1ccco1` (stereo unspecified): 20.3%; `Cc1ccc(F)c(S(=O)(=O)NCc2cccc(N3CCOC3=O)c2)c1`: 9.62%.
Next, `CN(Cc1ccc(F)cc1)C(=O)NCC1(N2CCOCC2)CCSC1` (stereo unspecified): -21.9%; `Cc1nnc(SCCCNC(=O)c2ccc3c(c2)OCO3)s1`: 8.8%; `COc1ccc(CNC(=O)CCN2CCOC(C(F)(F)F)C2)cc1` (stereo unspecified): 4.3%.
As to `CC(NC(=O)Nc1cccnc1N1CCCC1)c1ccn(C)c1` (stereo unspecified), the cytotoxicity at 10 µM was -24.6%.
Turning to `CC(C)NC(=O)N1C[C@@H]2C[C@H](C(=O)N3CCCC3)[C@H](C1)O2`, the cytotoxicity at 10 µM was -101%.
Next, `Cn1ccc(C(=O)NCc2ccc(Cn3ccnc3)cc2)cc1=O`: 3.32%; `Cc1c(C2CCOC(C)(C)C2)nc(N)c(C#N)c1-c1ccc(O)cc1` (stereo unspecified): 22.8%; `O=C(COc1ccc(C(F)(F)F)cc1)N1CCOCC1c1ncon1` (stereo unspecified): -12.5%.
`OC(CNCCc1nnc2ccccn12)c1ccc2c(c1)OCO2` (stereo unspecified): the cytotoxicity at 10 µM came out at 4.06%.
Next, `Cc1nc(C2CCCC2)sc1C(N)=O`: -5.03%; `O=C(CCc1cscn1)N1CCCC(c2ccn[nH]2)C1` (stereo unspecified): -9.14%.
The figure for `Cc1noc(C)c1CN1CCO[C@H]2CN(CC3CC3)C[C@H]21` is -4.25%.
The figure for `COc1cc(C(=O)NCC2CCCO2)nc2c(C)cc(F)cc12` (stereo unspecified) is 1.79%; for `CN(C)C(C(=O)N1CCC(C#N)CC1)c1ccccc1F` (stereo unspecified) it is -3.59%.
For `NC(=O)C1CN(C(=O)Nc2ccccc2OCC(F)(F)F)CCO1` (stereo unspecified), the cytotoxicity at 10 µM is -7.75%.
With `CCN(CC1CCCO1)C(=O)Nc1ccc(OC)c(C)c1` (stereo unspecified), the cytotoxicity at 10 µM was -12.9%.
Next, `Cn1c(C2CCCN2C(=O)c2cn(CCN)nn2)nc2ccccc21` (stereo unspecified): 3.76%; `Cc1cccc(N2N=C(C(=O)NC(C)Cc3ccco3)CCC2=O)c1` (stereo unspecified): -9.6%.
Next, `CC(C)NC(=O)Nc1ccc(CNCc2cccc(OC(F)F)c2)cc1`: -7.96%; `CCCC1c2cccn2CCN1S(=O)(=O)N1CCOCC1` (stereo unspecified): 1.26%; `c1ccc(-n2ccc(CN3CCCC3Cn3cccn3)n2)cc1` (stereo unspecified): -2.48%.
As for `CCc1cc(N[C@H](C(N)=O)C(C)C)n2nc(C)c(C)c2n1`, the cytotoxicity at 10 µM turned out to be 5.88%.
On to `CC(CCN1CCOCC1)NC(=O)c1cccc(C(F)(F)F)c1F` (stereo unspecified), for which the cytotoxicity at 10 µM was -44.8%.
Next, `Cc1ccc(N2C[C@H]3CCC[C@@H](CN4CCOCC4)[C@H]3C2)nn1`: 10.7%.
Next, `Cc1nc(C(C)C)sc1C(=O)N(C)CCCc1cnn(C)c1`: -4.6%.
The figure for `CN1CCN(Cc2ccccc2CNC(=O)c2cc(Cl)ccc2F)CC1` is 9.61%; for `Cc1cccc(CN2CCCC3(Cc4ccccc4CNC3=O)C2)n1` (stereo unspecified) it is 5.37%.
Take `COc1ccc2c(c1)C(=O)NC1(CC2)CCN(Cc2cccnc2)C1` (stereo unspecified): the cytotoxicity at 10 µM came to 0.295%.
The figure for `CC(C(=O)NCc1ccnc(N2CCCC2)c1)n1cccn1` (stereo unspecified) is 0.309%.
